Bioassay records from PubChem.
TPT1 inh: Candida albicans TPT1 enzyme inhibitors, primary screen, biochemical, fluorescence polarization; tRNA 2'-phosphotransferase TPT1 (Candida albicans SC5314); recombinant caTPT1, FP RNA substrate dephosphorylation; inhibition, % at 5 µM; actives 0.81% (n = 300,000); AID 1962, 2009;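 active means inhibition above the mean of all tested compounds plus 3 SD, set per screening campaign, cut at about 24% in these data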
HNF4A DNA FP: change in binding of human HNF4A to DNA, primary screen, biochemical, fluorescence polarization, FITC-DNA | 1 h | actives 0.3% (n = 360,000) | activity change, % at 10 µM | Hepatocyte nuclear factor 4-alpha (Homo sapiens), P41235; in the data active means activity change above about 30%, passing the limit was not always enough
Target sequence (P41235 whole entry, looked up): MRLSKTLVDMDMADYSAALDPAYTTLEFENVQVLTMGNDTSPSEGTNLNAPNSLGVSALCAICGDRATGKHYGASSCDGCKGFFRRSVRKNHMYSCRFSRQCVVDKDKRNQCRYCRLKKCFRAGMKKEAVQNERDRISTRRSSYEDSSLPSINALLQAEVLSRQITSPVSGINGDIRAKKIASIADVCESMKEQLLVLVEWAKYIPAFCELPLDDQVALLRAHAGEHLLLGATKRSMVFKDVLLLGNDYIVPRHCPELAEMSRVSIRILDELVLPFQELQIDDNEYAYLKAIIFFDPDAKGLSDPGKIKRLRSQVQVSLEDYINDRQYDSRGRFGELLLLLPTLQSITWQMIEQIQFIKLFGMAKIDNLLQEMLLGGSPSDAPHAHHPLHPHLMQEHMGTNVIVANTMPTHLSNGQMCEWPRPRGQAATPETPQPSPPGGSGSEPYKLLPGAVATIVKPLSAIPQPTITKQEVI
Rtt109 HAT inh: inhibitors of C. albicans Rtt109/Vps75 HAT, primary screen, biochemical, ThioGlo CoA-SH fluorescence, plate reader; actives 0.16% (n = 330,000); Histone acetyltransferase RTT109 (Candida albicans (strain SC5314 / ATCC MYA-2876)), …; inhibition, % at 34.9 µM; purified Rtt109/Vps75, 4 h; AID 540336, 2011;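 active means inhibition of at least 50% in every replicate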
CSN inh: inhibitors of CSN-mediated cullin deneddylation, primary screen, biochemical, fluorescence polarization, uHTS; COP9 signalosome complex subunit 5 (Homo sapiens), Q92905; Purified CSN, SCF-Nedd8-OG deneddylation; inhibition, % at 12.5 µM; actives 0.38% (n = 360,000); AID 651999, 2013;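 active means pattern-corrected inhibition above about 35%, with an unprinted fluorescence ratio check between 0.5 and 1.5, limit read from the data, passing the limit was not always enough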
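test system = HEK293T-derived human Csn5 enzyme | amount = 0.24 nM Csn5 enzyme, final concentration | medium = Tris/NaCl/DTT buffer, pH 7.5 | schedule = 90 min reaction at room temperature | signal = FP | evaluation = inhibition of Csn5 cleavage, % | compound dosing = single dose of 12.5 µM compound with 0.25% DMSO | probe or stimulus = 10 nM SCFSkp2-Nedd8OG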
TPT1 inh confirm: Candida albicans TPT1 inhibitors, confirmation, biochemical, fluorescence polarization, triplicate. AID 2149, 2009. shares compounds with TPT1 inh. actives 74% (n = 2,400). inhibition, % at 5 µM. recombinant caTPT1, RNase T1 coupled;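 active means inhibition above the primary screen limit, the mean inhibition of all tested compounds plus 3 SD, cut at about 25% in these data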
RNase T1 counter: RNase T1 inhibitors, counter-screen for TPT1 inhibitor project, biochemical, fluorescence polarization; RNase T1 cleavage, 1536-well; actives 83% (n = 2,400); shares compounds with TPT1 inh; inhibition, % at 5 µM;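 active means inhibition above the solvent-only control well mean plus 3 SD, limit set per screening run, cut at about 23% in these data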;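 further: inhibitors block cleavage so intact labeled substrate keeps polarization high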
Target sequence (P00651 whole entry, looked up): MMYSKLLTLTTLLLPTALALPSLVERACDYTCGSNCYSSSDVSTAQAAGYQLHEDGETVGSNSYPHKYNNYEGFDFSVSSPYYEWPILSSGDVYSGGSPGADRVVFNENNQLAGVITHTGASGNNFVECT
A number is an active result; 0 = inactive; - = not tested or not shown; ! = a repeat was not active. This is a sample that favours compounds with a hit; in the whole collection about 1.2% have one here.

SMILES | TPT1 inh | HNF4A DNA FP | Rtt109 HAT inh | CSN inh | others
CCn1c(O)c(/C=N/NC(=O)c2ccccc2)c(=O)n(CC)c1=S | 94 | 0 | - | 0 | TPT1 inh confirm=26;RNase T1 counter=34
COc1ccccc1-n1c(/C=C/c2ccc(O)cc2)nc2ccccc2c1=O | 0 | 0 | 0 | 0
COc1ccc(N2C(=O)/C(=C/c3ccc(C)o3)C(=O)NC2=S)c(OC)c1 | 0 | 0 | 0 | 0
C=C1C(=O)OC2CCN3CC=C(COC(=O)C(C)(O)C4(CO4)C1C)C23 (centres undefined) | - | 0 | - | 0
CCOP(=S)(OCC)Oc1nc(Cl)c(Cl)cc1Cl | - | 0 | 0 | 0
CCCCCN1C(=O)c2cc(OC)ccc2[C@@]2(C(=O)OCC)Cc3cc(Cl)ccc3[C@@H]12 | - | 0 | - | 0
Cn1c(O)c(C=Nc2cccc(C(F)(F)F)c2)c(=O)n(C)c1=O | 0 | 0 | 0 | 0
O=C(O)Cn1cc(/C=C2\C(=O)NC(=O)N(c3ccc(Br)cc3)C2=O)c2ccccc21 | 37 | 0 | - | 0 | TPT1 inh confirm=41;RNase T1 counter=51
Cc1cccc(-n2c(O)c(/C=C3/C(c4ccccc4)=Nc4ccccc43)c(=O)[nH]c2=O)c1 | 0 | 0 | 0 | 0
CN(C(=O)Oc1cccc2ccccc12)C1C=CCC1 (centres undefined) | - | 0 | 0 | 0
N#CC(C#N)=Cc1ccc(O)c(O)c1 | 0 | 0 | 0 | 0
Cc1ccc(N2C(=O)NC(=O)/C(=C/C=C/c3ccco3)C2=O)cc1 | 28 | 0 | 0 | 0 | TPT1 inh confirm=35;RNase T1 counter=52
CCCCn1c(O)c(C(CC)=NCCc2ccccc2)c(=O)[nH]c1=O | 0 | 0 | 0 | 0
O=C(c1ccccc1)c1ccccc1N=Cc1c(O)[nH]c(=O)[nH]c1=O | 0 | 0 | 0 | 0
CC(C)n1c(=O)c(C=Nc2ccc(S(N)(=O)=O)cc2)c(O)n(Cc2ccco2)c1=O | 42 | 0 | 0 | 0 | TPT1 inh confirm=0;RNase T1 counter=0
N#CC(C#N)=Cc1ccc(N2CCCC2)cc1 | 63 | 0 | 0 | 0 | TPT1 inh confirm=69;RNase T1 counter=84
Cc1cc(C)cc(-n2c(O)c(C=Nc3ccc(N4CCOCC4)cc3)c(=O)[nH]c2=S)c1 | 35 | 0 | - | 0 | TPT1 inh confirm=57;RNase T1 counter=73
Cc1ccccc1N1C(=O)NC(=O)/C(=C\c2cc(Br)c(N3CCOCC3)o2)C1=O | 96 | 0 | 0 | 0 | TPT1 inh confirm=141;RNase T1 counter=140
O=c1[nH]c2ccccc2n1C1CCN(C(CCc2ccccc2)c2nnnn2C2CCCC2)CC1 (centres undefined) | - | 0 | - | 106
COc1cccc2c1cc([N+](=O)[O-])c1c(C(=O)O)cc3c(c12)OCO3 | - | 0 | 0 | 0
CSc1ncc(/C=C2/C(=O)NC(=O)N(c3ccc(C)cc3)C2=O)cn1 | 0 | 0 | 0 | 0
COc1cc(/C=C/c2nc3ccccc3c(=O)n2-c2ccccc2O)ccc1O | 26 | 0 | 0 | 0 | TPT1 inh confirm=45;RNase T1 counter=49
CCCCn1c(N)c(C(=O)NCCN2CCOCC2)c2nc3ccccc3nc21 | 0 | 0 | 0 | 36
CC(C)(C)n1nnnc1C(C1CC1)N1CCC2(CC1)C(=O)NCN2c1ccccc1 (centres undefined) | - | 0 | - | 0
CC(C)(C)n1nnnc1C(c1ccnc2ccccc12)N1CCC2(CC1)C(=O)NCN2c1ccccc1 (centres undefined) | - | 0 | - | 123
SMILES | TPT1 inh | HNF4A DNA FP | Rtt109 HAT inh | CSN inh | others
CCC(C)c1cnc(CC(C)C)c(=O)n1O (centres undefined) | - | 0 | - | 0
N#CC1c2ccccc2-n2nncc2CN1S(=O)(=O)c1ccc(Cl)cc1 (centres undefined) | - | 0 | 0 | 0
COC(=O)C1C(C(=O)O)C2(Cl)C(Cl)=C(Cl)C1(Cl)C2(Cl)Cl (centres undefined) | - | 0 | 0 | 0
Cc1cccc(C(=O)Nc2ccc3c(c2)CC2(C(=O)N(C)C(=O)N(C)C2=O)C2CCCN32)c1 (centres undefined) | 26 | 0 | 0 | 0 | TPT1 inh confirm=36;RNase T1 counter=49
C=CCNC(=S)N1Cc2ccccc2-n2nncc2C1 | - | 0 | - | 0
CNS(=O)(=O)c1ccc(N=Cc2c(O)n(-c3cccc(C)c3)c(=O)[nH]c2=O)cc1 | 26 | 0 | 0 | 0 | TPT1 inh confirm=0;RNase T1 counter=24
Cc1cccc(N2C(=O)NC(=O)/C(=C\c3ccc4c(c3)CCCN4Cc3ccccc3)C2=O)c1 | 92 | 0 | 0 | 0 | TPT1 inh confirm=152;RNase T1 counter=141
O=c1c(C=Nc2cccnc2Cl)c(O)n(CCCCl)c(=O)n1C1CCCCC1 | 63 | 0 | 0 | 49 | TPT1 inh confirm=86;RNase T1 counter=99
O=c1[nH]c(=S)n(C2CCCCC2)c(O)c1/C=N/N1CCOCC1 | 0 | 0 | 0 | 0
CC(=O)C1C(N2CC2)CC2C3CCC4=CC(=O)CCC4(C)C3CCC21C (centres undefined) | - | 0 | 0 | 0
O=C1C=C2c3ccccc3CC(C(=O)O)C2CC1 (centres undefined) | - | 0 | - | 0
O=c1[nH]c(=O)n(-c2ccc(F)cc2)c(O)c1C=Nc1ccccc1N1CCCC1 | 0 | 58 | 0 | 0
COc1ccc(OC(=O)N(C)C[C@H]2OCc3cnnn3CCCC(=O)N([C@H](C)CO)C[C@@H]2C)cc1 | - | 0 | - | 0
O=C1NC(=O)N(Cc2ccccc2)C(=O)/C1=C\N1CCCc2ccccc21 | 29 | 0 | 0 | 0 | TPT1 inh confirm=0;RNase T1 counter=0
CC(C)(C)c1cc(C=C(C#N)C#N)cc(C(C)(C)C)c1O | 61 | 0 | 0 | 0 | TPT1 inh confirm=82;RNase T1 counter=90
CCOC(=O)c1c(/N=C/C2C(=O)NC(=S)NC2=O)sc2c1CCC2 | 113 | 0 | 0 | 0 | TPT1 inh confirm=0;RNase T1 counter=33
O=c1[nH]c(=O)n(Cc2ccccc2)c(O)c1C=NCCCn1ccnc1 | 48 | 0 | 0 | 0 | TPT1 inh confirm=35;RNase T1 counter=45
CNC(=O)O/N=C/c1nn(C(=O)C(C)(C)C)cc1Br | 0 | 0 | 0 | 0
O=c1[nH]c(=O)n(Cc2ccco2)c(O)c1C=NCCN1CCOCC1 | 25 | 0 | 0 | 0 | TPT1 inh confirm=30;RNase T1 counter=42
CC1=NCCc2c1[nH]c1ccccc21 | 25 | 0 | 0 | 0 | TPT1 inh confirm=0;RNase T1 counter=22
Cc1ccc(-n2c(O)c(C=Nc3ccccc3N)c(=O)[nH]c2=O)cc1C | 0 | 0 | 0 | 0
CCN(CC)c1ccc(N=Cc2c(O)n(-c3ccc(Cl)cc3)c(=O)[nH]c2=O)cc1 | 27 | 0 | 0 | 0 | TPT1 inh confirm=58;RNase T1 counter=72
Cc1cccc(OP(N)(N)=O)c1C | 0 | 0 | 0 | 115
O=c1[nH]c(=O)n(-c2cccc3ccccc23)c(O)c1/C=N/N1CCCCC1c1cccnc1 (centres undefined) | 51 | 33 | 0 | 0 | TPT1 inh confirm=67;RNase T1 counter=81
O=C1NC(=O)C(=Cc2ccccc2[N+](=O)[O-])C(=O)N1 | - | 0 | 0 | 0
C=CCn1c(O)c(C=NCCN2CCNCC2)c(=O)[nH]c1=O | 0 | 0 | 0 | 0
Cc1cccc(N2C(=O)/C(=C/c3ccc(N4CCN(C)CC4)o3)C(=O)NC2=S)c1C | 83 | 84 | 0 | 0 | TPT1 inh confirm=121;RNase T1 counter=121
C=CCn1c(O)c(C=NCCN(C)C)c(=O)[nH]c1=O | 30 | 0 | 0 | 0 | TPT1 inh confirm=35;RNase T1 counter=45
